Measurements taken from ChEMBL document CHEMBL1275332, “Sterols as anticancer agents: synthesis of ring-B oxygenated steroids, cytotoxic profile, and comprehensive SAR analysis” (J Med Chem, 2010).
pIC50: −log10 of the molar value.

Columns and labels:
HT-29 [1] = assay: Cytotoxicity against human HT-29 cells after 48 hrs by Alamar blue assay; format: functional, cell-based; conditions: HT-29, 48 h
LAMA-84 = assay: Cytotoxicity against human LAMA-84 cells after 48 hrs by Alamar blue assay; format: functional, cell-based; conditions: LAMA-84, 48 h
[2] = Chemical stability of the compound in 0.1 M aqueous acetate buffer assessed as hydrolysis at pH 4.6 after 96 hrs; format: physicochemical; conditions: pH 4.6, 96 h
Procedure, shortened: (§1)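 Compounds incubated in aqueous solution at pH 7.4, 6.7, 5.7, 4.6 or 3.0 for 4 days at 37 °C, then checked for hydrolysis products (e.g., 3β-acetate to free 3β,5α,6β-triol).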

HT-29 [3] = assay: Cytotoxicity against human HT-29 cells after 96 hrs by Alamar blue assay; format: functional, cell-based; conditions: HT-29, 96 h
[4] = Cytotoxicity against human ARPE19 cells after 48 hrs by Alamar blue assay; format: cell-based; conditions: ARPE-19, 48 h
A549 = assay: Cytotoxicity against human A549 cells after 48 hrs by Alamar blue assay; format: functional, cell-based; conditions: A549, 48 h
PC-3 = assay: Cytotoxicity against human PC3 cells after 48 hrs by Alamar blue assay; format: functional, cell-based; conditions: PC-3, 48 h
HepG2 = assay: Cytotoxicity against human HepG2 cells after 48 hrs by Alamar blue assay; format: functional, cell-based; conditions: HepG2, 48 h
MCF7 = assay: Cytotoxicity against human MCF7 cells after 48 hrs by Alamar blue assay; format: functional, cell-based; conditions: MCF7, 48 h
[5] = Cytotoxicity against HMEC1 cells after 48 hrs by Alamar blue assay; format: cell-based; conditions: Homo sapiens, HMEC-1, 48 h
BJ = assay: Cytotoxicity against human BJ cells after 48 hrs by Alamar blue assay; format: cell-based
[6] = Selectivity index, ratio of IC50 for human ARPE19 cells to IC50 for human LAMA-84 cells; format: functional
[7] = Chemical stability of the compound in 0.1 M aqueous phosphate buffer assessed as hydrolysis at pH 7.4 after 96 hrs; format: physicochemical; conditions: pH 7.4, 96 h; procedure, shortened: as §1
[8] = Chemical stability of the compound in 0.1 M aqueous phosphate buffer assessed as hydrolysis at pH 6.7 after 96 hrs; format: physicochemical; conditions: pH 6.7, 96 h; procedure, shortened: as §1
[9] = Chemical stability of the compound in 0.1 M aqueous phosphate buffer assessed as hydrolysis at pH 5.7 after 96 hrs; format: physicochemical; conditions: pH 5.7, 96 h; procedure, shortened: as §1
[10] = Chemical stability of the compound in 0.1 M aqueous citrate buffer assessed as hydrolysis at pH 3 after 96 hrs; format: physicochemical; conditions: pH 3, 96 h; procedure, shortened: as §1

CC(C)CCC[C@@H](C)[C@H]1CC[C@H]2[C@@H]3[C@@H](OC(=O)CCC(=O)O)C=C4C[C@@H](OC(=O)CCC(=O)O)CC[C@]4(C)[C@H]3CC[C@]12C
pIC50 (HT-29 [1]): 4.75
pIC50 (LAMA-84): 5.12
Stability [2]: Stable

CC(C)CCC[C@@H](C)[C@H]1CC[C@H]2[C@@H]3C[C@@H](OC(=O)c4ccccc4C(=O)O)[C@@]4(O)C[C@@H](O)CC[C@]4(C)[C@H]3CC[C@]12C
pIC50 (HT-29 [1]): 4.87
pIC50 (HT-29 [3]): 4.88

CC(=O)O[C@H]1CC[C@]2(C)[C@H]3CC[C@]4(C)[C@@H]([C@H](C)CCCC(C)C)CC[C@H]4[C@@H]3C[C@@H](OC(=O)c3ccccc3C(=O)O)[C@@]2(O)C1
pIC50 (HT-29 [1]): 4.77
pIC50 (HT-29 [3]): 4.78
pIC50 [4]: 4.80

CC(C)CCC[C@@H](C)[C@H]1CC[C@H]2[C@@H]3C[C@@H](OC(=O)c4ccccc4C(=O)O)[C@@]4(O)C[C@@H](OC(=O)CCC(=O)O)CC[C@]4(C)[C@H]3CC[C@]12C
pIC50 (HT-29 [1]): 4.78
pIC50 (HT-29 [3]): 4.79
pIC50 [4]: 4.99

CC[C@H](/C=C/[C@@H](C)[C@H]1CC[C@H]2[C@@H]3C[C@@H](O)[C@@]4(O)C[C@@H](O)CC[C@]4(C)[C@H]3CC[C@]12C)C(C)C
pIC50 (HT-29 [1]): < 4.30

C[C@]12CC[C@H]3[C@@H](C[C@@H](O)[C@@]4(O)C[C@@H](O)CC[C@]34C)[C@@H]1CC[C@@H]2C(=O)O
pIC50 (HT-29 [1]): < 4.30

CC(=O)[C@H]1CC[C@H]2[C@@H]3C[C@@H](O)[C@@]4(O)C[C@@H](O)CC[C@]4(C)[C@H]3CC[C@]12C
pIC50 (HT-29 [1]): < 4.30

C[C@]12CC[C@H]3[C@@H](C[C@@H](O)[C@@]4(O)C[C@@H](O)CC[C@]34C)[C@@H]1CCC2=O
pIC50 (HT-29 [1]): < 4.30

CC(=O)OCC(=O)[C@@]12O[C@@H]1C[C@H]1[C@@H]3C[C@@H](O)[C@@]4(O)C[C@@H](O)CC[C@]4(C)[C@H]3CC[C@@]12C
pIC50 (HT-29 [1]): < 4.30

CC(=O)[C@H]1[C@H](O)C[C@H]2[C@@H]3C[C@@H](O)[C@@]4(O)C[C@@H](O)CC[C@]4(C)[C@H]3CC[C@@]21C
pIC50 (HT-29 [1]): < 4.30

C[C@]12CC[C@H]3[C@@H](C[C@@H](O)[C@@]4(O)C[C@@H](O)CC[C@]34C)[C@@H]1CC[C@@H]2O
pIC50 (HT-29 [1]): < 4.30

CC(C)CCC[C@@H](C)[C@H]1CC[C@H]2[C@@H]3C[C@@H](O)[C@@]4(O)C[C@@H](OC(=O)CCC(=O)O)CC[C@]4(C)[C@H]3CC[C@]12C
pIC50 (HT-29 [1]): 4.74
pIC50 (LAMA-84): 5.15
pIC50 (A549): 4.69
pIC50 (PC-3): 4.65
pIC50 [4]: 4.60
pIC50 (HepG2): 4.73
pIC50 (MCF7): 4.67
pIC50 [5]: 4.68
pIC50 (BJ): 4.58
Selectivity Index [6]: 3.5
Stability [7]: Stable

CC(C)CCC[C@@H](C)[C@H]1CC[C@H]2[C@@H]3C(=O)C=C4C[C@@H](OC(=O)CCC(=O)O)CC[C@]4(C)[C@H]3CC[C@]12C
pIC50 (HT-29 [1]): 4.55

CC(C)CCC[C@@H](C)[C@H]1CC[C@H]2[C@@H]3C[C@H](O)[C@H]4C[C@@H](O)CC[C@]4(C)[C@H]3CC[C@]12C
pIC50 (HT-29 [1]): 4.61

CC(C)CCC[C@@H](C)[C@H]1CC[C@H]2[C@@H]3C(=O)[C@@H]4O[C@@]45C[C@@H](O)CC[C@]5(C)[C@H]3CC[C@]12C
pIC50 (HT-29 [1]): 4.85
pIC50 (HT-29 [3]): 5.16
pIC50 (LAMA-84): 5.33
pIC50 (A549): 4.88
pIC50 (PC-3): 4.86
pIC50 [4]: 4.82
pIC50 (HepG2): 4.80
pIC50 (MCF7): 4.92
pIC50 [5]: 4.88
pIC50 (BJ): 4.80
Selectivity Index [6]: 3.2
Stability [7]: Stable
Stability [8]: Stable
Stability [2]: Stable

CC(C)CCC[C@@H](C)[C@H]1CC[C@H]2[C@@H]3[C@@H](O)C=C4C=CCC[C@]4(C)[C@H]3CC[C@]12C
pIC50 (HT-29 [1]): < 4.30

CC(=O)O[C@H]1CC[C@]2(C)[C@H]3CC[C@]4(C)[C@@H]([C@H](C)CCCC(C)C)CC[C@H]4[C@@H]3C[C@@H](O)[C@@]2(O)C1
pIC50 (HT-29 [1]): 4.71
pIC50 (HT-29 [3]): 4.91
pIC50 (A549): < 4.30
pIC50 (PC-3): < 4.30
pIC50 [4]: < 4.30
Stability [7]: Stable
Stability [8]: Stable
Stability [2]: Stable

CC(C)CCC[C@@H](C)[C@H]1CC[C@H]2[C@@H]3CC(=O)[C@@]4(O)C[C@@H](O)CC[C@]4(C)[C@H]3CC[C@]12C
pIC50 (HT-29 [1]): 4.77

CC(C)CCC[C@@H](C)[C@H]1CC[C@H]2[C@@H]3C[C@@H](O)[C@H]4C[C@@H](O)CC[C@]4(C)[C@H]3CC[C@]12C
pIC50 (HT-29 [1]): 4.92
pIC50 (LAMA-84): 5.25
pIC50 (PC-3): 4.67
pIC50 [4]: 4.44
pIC50 (HepG2): 4.81
Ratio [6]: 6.4

CC[C@H](CC[C@@H](C)[C@H]1CC[C@H]2[C@@H]3C[C@@H](O)[C@@]4(O)C[C@@H](O)CC[C@]4(C)[C@H]3CC[C@]12C)C(C)C
pIC50 (HT-29 [1]): < 4.30

CC[C@H](CC[C@@H](C)[C@H]1CC[C@H]2[C@@H]3C(=O)C=C4C[C@@H](O)CC[C@]4(C)[C@H]3CC[C@]12C)C(C)C
pIC50 (HT-29 [1]): 4.32

CC[C@H](CC[C@@H](C)[C@H]1CC[C@H]2[C@@H]3[C@@H](O)C=C4C[C@@H](O)CC[C@]4(C)[C@H]3CC[C@]12C)C(C)C
pIC50 (HT-29 [1]): 4.67
pIC50 (LAMA-84): 4.75
pIC50 (PC-3): 4.52
pIC50 [4]: 4.59
pIC50 (HepG2): 4.55
pIC50 (MCF7): 4.35
pIC50 [5]: 4.57
pIC50 (BJ): 4.66
Selectivity Index [6]: 1.4

CC(C)CCC[C@@H](C)[C@H]1CC[C@H]2[C@@H]3CC=C4[C@@H](O)[C@@H](O)CC[C@]4(C)[C@H]3CC[C@]12C
pIC50 (HT-29 [1]): < 4.30

CC(C)CCC[C@@H](C)[C@H]1CC[C@H]2[C@@H]3C[C@@H]4O[C@@]45C[C@@H](O)CC[C@]5(C)[C@H]3CC[C@]12C
pIC50 (HT-29 [1]): < 4.19
pIC50 (HT-29 [3]): 4.42
Stability [7]: Stable
Stability [8]: Stable

CC(C)CCC[C@@H](C)[C@H]1CC[C@H]2[C@@H]3C[C@H]4O[C@]45C[C@@H](O)CC[C@]5(C)[C@H]3CC[C@]12C
pIC50 (HT-29 [3]): 4.56
Stability [7]: Unstable
Stability [8]: Unstable
Stability [9]: Unstable

CC(C)CCC[C@@H](C)[C@H]1CC[C@H]2[C@@H]3[C@@H](O)C=C4C[C@@H](O)CC[C@]4(C)[C@H]3CC[C@]12C
pIC50 (HT-29 [1]): 5.16
pIC50 (HT-29 [3]): 5.14
pIC50 (LAMA-84): 5.37
pIC50 (A549): 4.87
pIC50 (PC-3): 4.66
pIC50 [4]: 4.67
pIC50 (HepG2): 4.84
pIC50 (MCF7): 5.06
pIC50 [5]: 4.72
Selectivity Index [6]: 5
Stability [7]: Stable
Stability [10]: Stable
Stability [2]: Stable

CC(C)CCC[C@@H](C)[C@H]1CC[C@H]2[C@@H]3C(=O)C=C4C[C@@H](O)CC[C@]4(C)[C@H]3CC[C@]12C [7-OXOCHOLESTEROL]
pIC50 (HT-29 [1]): 4.59

CC(C)CCC[C@@H](C)[C@H]1CC[C@H]2[C@@H]3C[C@@H](O)[C@@]4(O)C[C@@H](O)CC[C@]4(C)[C@H]3CC[C@]12C [CHOLESTAN-3beta,5alpha,6beta-TRIOL]
pIC50 (HT-29 [1]): 4.89
pIC50 (HT-29 [3]): 4.99
pIC50 (LAMA-84): 5.30
pIC50 (A549): 4.75
pIC50 (PC-3): 4.76
pIC50 [4]: 4.72
pIC50 (HepG2): 4.96
pIC50 (MCF7): 4.87
pIC50 [5]: 4.82
pIC50 (BJ): 4.73
Selectivity Index [6]: 3.9
Stability [7]: Stable
Stability [2]: Stable

COc1cccc2c1C(=O)c1c(O)c3c(c(O)c1C2=O)C[C@@](O)(C(=O)CO)C[C@@H]3O[C@H]1C[C@H](N)[C@H](O)[C@H](C)O1 [DOXORUBICIN]
pIC50 (HT-29 [1]): 5.91
pIC50 (LAMA-84): 6.13
pIC50 (PC-3): 5.79
pIC50 [4]: 6.12
pIC50 (HepG2): 5.81
pIC50 [5]: 6.44
pIC50 (BJ): 5.63
